# ChEMBL document CHEMBL1123658, “1-(2-pyridinyl)piperazine derivatives with antianaphylactic, antibronchospastic, and mast cell stabilizing activities” (J Med Chem, 1987)
# Tests used:
# Rattus norvegicus [1] = assay: Inhibition of mast cell degranulation was assessed in female albino rats at a dose of 28 umol/kg iv; type: functional
# Cavia porcellus = assay: Antibronchospatic activity determined by histamine stimulated bronchospasm inhibition in guinea pigs after(i.v.) administration; type: functional, Bronchiole
# Summary of the method: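 Guinea pigs, Konzett–Rössler preparation. Bronchospasm was induced with histamine. Compound was given iv (1 mL/kg) 1 min before the agonist, dissolved in saline or saline with slight excess HCl or CH3SO3H (pH 3.5–4). Three doses were tested in duplicate, chosen to give 20–90% inhibition. ID75 was read graphically from log dose–response curves.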
# Mus musculus = assay: In vivo toxic effect was determined in mouse after intraperitoneal administration with 10% aqueous acacia gum; NA means poorly absorbed; type: toxicity, organism-based; details: ip
# Summary of the method: (§1)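 Female albino mice (20-30 g), 10 animals per dose, dosed intraperitoneally with compound in solution or suspension; compounds tested as salts unless noted. Mortality was recorded over 7 days.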
# Rattus norvegicus [2] = assay: Rat PCA Test(50% inhibition of spot areas)in the female albino rats after (ip) administration in 10% aqueous acacia gum; value ranges from 141-206; type: functional; details: read-out: ID50 (the source's name)
# Summary of the method: (§2)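 Female albino rats (200–250 g) received intradermal ventral injections of rat anti-egg-albumin antiserum; donors were raised with egg albumin im plus H. pertussis ip, and serum was taken at 12 days. 24 h later, compound was given ip in 10% acacia gum (10 mL/kg), 10 rats/group. Challenge 30 min later was iv 0.3% egg albumin plus 1% Evans blue. Blued areas were measured 30 min after challenge.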
# Rattus norvegicus [3] = assay: Rat PCA Test(50% inhibition of spot areas)in the female albino rats after oral administration in 10% aqueous acacia gum; value ranges from 30-108; type: functional; details: read-out: ID50 (the source's name)
# Summary of the method: (§3)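 Female rats (200-250 g) were passively sensitized by ventral intradermal anti-egg-albumin antiserum. This was raised in rats by intramuscular 1% egg albumin plus ip H. pertussis vaccine, with serum taken at 12 days. After 24 h, groups of 10 were dosed orally with compound or vehicle (10 mL/kg). At 60 min, iv challenge used 0.3% egg albumin with 1% Evans blue. Blued areas were measured after 30 min.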
# [4] = In vivo toxicity in mouse after oral administration with 10% aqueous acacia gum; type: organism-based
# Summary of the method: (§4)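 Female albino mice, 20-30 g. Compound given orally as solution or suspension in 10% aqueous acacia gum, 10 animals per dose. Deaths recorded over 7 days.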
# [5] = In vivo toxic effect was determined in mouse after oral administration with 10% aqueous acacia gum; value ranges from 1.75-2.99; type: toxicity, organism-based; summary of the method: as §4
# Rattus norvegicus [6] = assay: Rat PCA Test(50% inhibition of spot areas)in the female albino rats after (ip) administration in 10% aqueous acacia gum; value ranges from 42-79; type: functional; details: read-out: ID50 (the source's name); summary of the method: as §2
# Rattus norvegicus [7] = assay: Rat PCA Test(50% inhibition of spot areas)in the female albino rats after oral administration in 10% aqueous acacia gum; value ranges from 99-191; type: functional; details: read-out: ID50 (the source's name); summary of the method: as §3
# Rattus norvegicus [8] = assay: Inhibition of mast cell degranulation was assessed in female albino rats at a dose of 23 umol/kg iv; type: functional
# [9] = In vivo toxic effect was determined in mouse after intraperitoneal administration with 10% aqueous acacia gum; value ranges from 0.30-0.61; type: toxicity, organism-based; details: ip; summary of the method: as §1
# Rattus norvegicus [10] = assay: Rat PCA Test(50% inhibition of spot areas)in the female albino rats after (ip) administration in 10% aqueous acacia gum;Value ranges from(44-250); type: functional; details: read-out: ID50 (the source's name)
# Summary of the method: (§5)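 Antiserum came from female rats given 1% egg albumin in 0.9% NaCl intramuscularly plus Haemophilus pertussis vaccine (2 × 10^10 organisms) intraperitoneally, and was collected 12 days later. Recipient rats (200-250 g) got it intradermally at a ventral site. After 24 h, groups of 10 received vehicle or compound ip. At 30 min they were challenged iv with 0.3% egg albumin plus 1% Evans blue. Blued skin areas were measured 30 min later.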
# Rattus norvegicus [11] = assay: Rat PCA Test(50% inhibition of spot areas)in the female albino rats after oral administration in 10% aqueous acacia gum; type: functional; details: read-out: ID50 (the source's name); summary of the method: as §3
# [12] = In vivo toxic effect was determined in mouse after intraperitoneal administration with 10% aqueous acacia gum; value ranges from 3.43-5.07; type: toxicity, organism-based; details: ip; summary of the method: as §1
# Rattus norvegicus [13] = assay: Rat PCA Test(50% inhibition of spot areas)in the female albino rats after (ip) administration in 10% aqueous acacia gum; value ranges from 206-307; type: functional; details: read-out: ID50 (the source's name); summary of the method: as §2
# Rattus norvegicus [14] = assay: Inhibition of mast cell degranulation was assessed in female albino rats at a dose of 42 umol/kg iv; type: functional
# Rattus norvegicus [15] = assay: Rat PCA Test(50% inhibition of spot areas)in the female albino rats after (ip) administration in 10% aqueous acacia gum; value ranges from 14-22; type: functional; details: read-out: ID50 (the source's name); summary of the method: as §2
# [16] = In vivo toxic effect was determined in mouse after intraperitoneal administration with 10% aqueous acacia gum; value ranges from 0.50-0.84; type: toxicity, organism-based; details: ip; summary of the method: as §1
# [17] = In vivo toxic effect was determined in mouse after oral administration with 10% aqueous acacia gum; value ranges from 0.53-0.84; type: toxicity, organism-based
# [18] = In vivo toxic effect was determined in mouse after intraperitoneal administration with 10% aqueous acacia gum; value ranges from 0.27-0.50; type: toxicity, organism-based; details: ip; summary of the method: as §1
# Rattus norvegicus [19] = assay: Rat PCA Test(50% inhibition of spot areas)in the female albino rats after (ip) administration in 10% aqueous acacia gum; value ranges from 66-231; type: functional; details: read-out: ID50 (the source's name); summary of the method: as §2
# [20] = In vivo toxic effect was determined in mouse after intraperitoneal administration with 10% aqueous acacia gum; value ranges from 0.89-1.63; type: toxicity, organism-based; details: ip; summary of the method: as §1
# [21] = In vivo toxic effect was determined in mouse after oral administration with 10% aqueous acacia gum; value ranges from 1.19-2.07; type: toxicity, organism-based; summary of the method: as §4
# [22] = In vivo toxic effect was determined in mouse after oral administration with 10% aqueous acacia gum; value ranges from 0.77-1.28; type: toxicity, organism-based; summary of the method: as §4
# Rattus norvegicus [23] = assay: Rat PCA Test(50% inhibition of spot areas)in the female albino rats after (ip) administration in 10% aqueous acacia gum; value ranges from 34-42; type: functional; details: read-out: ID50 (the source's name); summary of the method: as §2
# [24] = In vivo toxic effect was determined in mouse after intraperitoneal administration with 10% aqueous acacia gum; value ranges from 0.61-0.99; type: toxicity, organism-based; details: ip; summary of the method: as §1
# Rattus norvegicus [25] = assay: Inhibition of mast cell degranulation was assessed in female albino rats at a dose of 26 umol/kg iv; type: functional
# Rattus norvegicus [26] = assay: Rat PCA Test(50% inhibition of spot areas)in the female albino rats after (ip) administration in 10% aqueous acacia gum; value ranges from 96-124; type: functional; details: read-out: ID50 (the source's name); summary of the method: as §5
# Rattus norvegicus [27] = assay: Inhibition of mast cell degranulation was assessed in female albino rats at a dose of 43 umol/kg iv; type: functional
# Rattus norvegicus [28] = assay: Rat PCA Test(50% inhibition of spot areas)in the female albino rats after oral administration in 10% aqueous acacia gum; value ranges from 8-11; type: functional; details: read-out: ID50 (the source's name); summary of the method: as §3
structure (smiles),measurement,setting,value
CSc1ccc(NC(=O)CCN2CCN(c3ccccn3)CC2)cc1,inhibition in vivo at 28 µmol/kg,Rattus norvegicus [1],50%
same,ID75,Cavia porcellus,0.17 µM/kg
same,LD50,Mus musculus,Not Active
same,ED50,Rattus norvegicus [2],171 µmol/kg
same,ED50,Rattus norvegicus [3],57 µmol/kg
same,LD50,[4],> 8400 µmol/kg
Cl.Cl.O=C(CCN1CCN(c2ccccn2)CC1)Nc1cccc([N+](=O)[O-])c1,LD50,[5],2070 µmol/kg
same,ED50,Rattus norvegicus [6],58 µmol/kg
same,ED50,Rattus norvegicus [7],137 µmol/kg
same,ID75,Cavia porcellus,0.37 µM/kg
same,inhibition in vivo at 23 µmol/kg,Rattus norvegicus [8],87%
same,LD50,[9],420 µmol/kg
Cl.Cl.NC(=O)c1ccc(NC(=O)CCN2CCN(c3ccccn3)CC2)cc1,ID75,Cavia porcellus,0.3 µM/kg
same,LD50,Mus musculus,Not Active
same,ED50,Rattus norvegicus [10],124 µmol/kg
same,ED50,Rattus norvegicus [11],> 212 µmol/kg
same,LD50,[4],> 6400 µmol/kg
COC(=O)CCN1CCN(c2ccccn2)CC1.Cl,LD50,[12],4020 µmol/kg
same,ED50,Rattus norvegicus [13],252 µmol/kg
same,ID75,Cavia porcellus,3.5 µM/kg
Cc1cc(C)c(C)c(NC(=O)CCN2CCN(c3ccccn3)CC2)c1C.Cl.Cl,inhibition in vivo at 42 µmol/kg,Rattus norvegicus [14],2%
same,ED50,Rattus norvegicus [15],18 µmol/kg
same,LD50,[16],570 µmol/kg
COc1cccc(N2CCN(CCC(=O)Nc3ccccc3N)CC2)n1.Cl.Cl,ID75,Cavia porcellus,108 µM/kg
same,LD50,[17],670 µmol/kg
same,LD50,[18],370 µmol/kg
CCC(=O)Nc1ccc(NC(=O)CCN2CCN(c3ccccn3)CC2)cc1.Cl.Cl,ED50,Rattus norvegicus [19],147 µmol/kg
same,ID75,Cavia porcellus,0.23 µM/kg
same,LD50,[20],1050 µmol/kg
same,LD50,[21],1530 µmol/kg
CCOc1ccc(NC(=O)CCN2CCN(c3ccccn3)CC2)cc1.Cl.Cl,LD50,[22],920 µmol/kg
same,ED50,Rattus norvegicus [23],37 µmol/kg
same,ID75,Cavia porcellus,0.14 µM/kg
same,LD50,[24],690 µmol/kg
same,inhibition in vivo at 26 µmol/kg,Rattus norvegicus [25],0%
CNC(=O)Nc1ccc(NC(=O)CCN2CCN(c3ccccn3)CC2)cc1.Cl.Cl,ED50,Rattus norvegicus [26],109 µmol/kg
same,inhibition in vivo at 43 µmol/kg,Rattus norvegicus [27],0%
same,ID75,Cavia porcellus,0.29 µM/kg
same,ED50,Rattus norvegicus [11],> 220 µmol/kg
same,LD50,[4],> 6500 µmol/kg
O=c1[nH]c2ccccc2n1CCCN1CCN(C(c2ccccc2)c2ccccc2)CC1 [OXATOMIDE],ED50,Rattus norvegicus [28],9 µmol/kg
same,ID75,Cavia porcellus,0.08 µM/kg
same,inhibition in vivo at 23 µmol/kg,Rattus norvegicus [8],40%
same,LD50,[4],> 7300 µmol/kg
